We go through eight compounds from ChEMBL document CHEMBL1177846, “Benzylidene/2-chlorobenzylidene hydrazides: synthesis, antimicrobial activity, QSAR studies and antiviral evaluation” (Eur J Med Chem, 2010).

As usually defined, the EC50 is the concentration needed to bring the measured effect to its halfway point. The CC50 is the concentration giving 50% cytotoxicity.

In series [1] the test system is Respiratory syncytial virus. As to the kind of experiment: Antiviral activity against RSV infected in human HeLa cells assessed as inhibition of virus-induced cytopathic effect after 3 days by MTS assay. The following applies: 72 h. It counts as functional, organism-based. In a few lines: (§1)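 Confluent cell monolayers were infected with 100 CCID50 of virus and allowed 2 h adsorption at 37 °C. Virus was then removed and serial compound dilutions were added. Cultures were incubated at 37 °C for 3 days, until CPE was complete in the untreated virus control. EC50 was the concentration giving 50% inhibition of virus-induced CPE, by visual score or by MTS formazan cell viability.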
On the technique in general: Damage to the host cells serves as the signal in cytopathic effect assays.

For series [2], the system named is Coxsackievirus B4. Kind of series: Antiviral activity against Coxsackie virus B4 infected in human HeLa cells assessed as inhibition of virus-induced cytopathic effect after 3 days by MTS assay. It counts as functional, organism-based. As to conditions: Enterovirus B, 72 h. Summed up: as §1
Series [3] in a line: (§2) Cytotoxicity against human HeLa cells after 3 days by MTS assay. The class given is cell-based. As to conditions: HeLa cells. In a few lines: (§3)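 Uninfected HeLa cells were run in parallel with the antiviral assay and exposed to serial compound dilutions. CC50 is the 50% cytotoxic concentration from colorimetric formazan-based MTS cell viability.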
On the technique in general: Tetrazolium assays rely on reduction of a dye to a coloured formazan, in cell work by metabolically active cells.

Series [4] concerns HeLa. The description is as §2. The class given is cell-based. The following applies: hela, 72 h. In a few lines: as §3
Series [5] concerns Vesicular stomatitis virus. Kind of series: Antiviral activity against VSV infected in human HeLa cells assessed as inhibition of virus-induced cytopathic effect after 3 days by MTS assay. The class given is functional, organism-based. The following applies: 72 h. Summed up:
as §1

Series [6] has as its system Staphylococcus aureus. As to the kind of experiment: Antibacterial activity against Staphylococcus aureus after 24 hrs by serial dilution method. The class given is functional.
Series [7] deals with Bacillus subtilis. As to the kind of experiment: Antibacterial activity against Bacillus subtilis after 24 hrs by serial dilution method. It counts as functional.
The subject of series [8] is Escherichia coli. Kind of series: Antibacterial activity against Escherichia coli after 24 hrs by serial dilution method. The class given is functional.
In series [9] the test system is Candida albicans. As to the kind of experiment: Antifungal activity against Candida albicans after 48 hrs by serial dilution method. It counts as functional. In a few lines:
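Serial compound dilutions in Sabouraud dextrose broth (tube dilution), incubated 37 °C for 48 h. MIC was read as the lowest concentration with no growth.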

Series [10] deals with Aspergillus niger. As to the kind of experiment: Antifungal activity against Aspergillus niger after 7 days by serial dilution method. The class given is functional.
Series [11] deals with Feline coronavirus. As to the kind of experiment: Antiviral activity against Feline caronavirus infected in […] cells assessed as inhibition of virus-induced cytopathic effect after 3 days by MTS assay. It counts as functional, organism-based. In a few lines: as §1
Series [12] concerns Felid alphaherpesvirus 1. As to the kind of experiment: Antiviral activity against Feline herpesvirus 1 infected in […] cells assessed as inhibition of virus-induced cytopathic effect after 3 days by MTS assay. It counts as functional, organism-based. Summed up:
as §1

In series [13] the test system is Human alphaherpesvirus 1. Kind of series: Antiviral activity against Herpes simplex virus 1 KOS infected in human HEL cells assessed as inhibition of virus-induced cytopathic effect after 3 days by MTS assay. The class given is functional, organism-based. In a few lines: as §1
Series [14] concerns Human alphaherpesvirus 2. Kind of series: Antiviral activity against Herpes simplex virus 2 G infected in human HEL cells assessed as inhibition of virus-induced cytopathic effect after 3 days by MTS assay. The class given is functional, organism-based. The following applies: strain G. In a few lines:
as §1

Series [15] has as its system Vaccinia virus. As to the kind of experiment: Antiviral activity against Vaccinia virus infected in human HEL cells assessed as inhibition of virus-induced cytopathic effect after 3 days by MTS assay. It counts as functional, organism-based. As to conditions: Orthopoxvirus vaccinia. In a few lines: as §1
In series [16] the test system is Human alphaherpesvirus 1. Kind of series: Antiviral activity against acyclovir-resistant […] kinase-deficient HSV1 KOS infected in human HEL cells assessed as inhibition of virus-induced cytopathic effect after 3 days by MTS assay. It counts as functional, organism-based. Summed up:
as §1

For series [17], the system named is Vesicular stomatitis virus. As to the kind of experiment: Antiviral activity against VSV infected in human HEL cells assessed as inhibition of virus-induced cytopathic effect after 3 days by MTS assay. It counts as functional, organism-based. In a few lines: as §1
In series [18] the test system is Influenza A virus. Kind of series: Antiviral activity against influenza A virus H1N1 infected in MDCK cells assessed as inhibition of virus-induced cytopathic effect after 3 days by MTS assay. It counts as functional, organism-based. Summed up:
as §1

In series [19] the test system is Influenza A virus. As to the kind of experiment: Antiviral activity against influenza A virus H3N2 infected in MDCK cells assessed as inhibition of virus-induced cytopathic effect after 3 days by MTS assay. The class given is functional, organism-based. Summed up:
as §1

For series [20], the system named is Influenza B virus. Kind of series: Antiviral activity against influenza B virus infected in MDCK cells assessed as inhibition of virus-induced cytopathic effect after 3 days by MTS assay. It counts as functional, organism-based. In a few lines:
as §1

Series [21] concerns Human respirovirus 3. Kind of series: Antiviral activity against Parainfluenza 3 virus infected in african green monkey Vero cells assessed as inhibition of virus-induced cytopathic effect after 3 days by MTS assay. The class given is functional, organism-based. Summed up:
as §1

In series [22] the test system is Mammalian orthoreovirus 1. As to the kind of experiment: Antiviral activity against Reovirus 1 infected in african green monkey Vero cells assessed as inhibition of virus-induced cytopathic effect after 3 days by MTS assay. It counts as functional, organism-based. In a few lines: as §1
Series [23] concerns Sindbis virus. As to the kind of experiment: Antiviral activity against Simbidis virus infected in african green monkey Vero cells assessed as inhibition of virus-induced cytopathic effect after 3 days by MTS assay. The class given is functional, organism-based. Summed up: as §1
In series [24] the test system is Coxsackievirus B4. As to the kind of experiment: Antiviral activity against Coxsackie virus B4 infected in african green monkey Vero cells assessed as inhibition of virus-induced cytopathic effect after 3 days by MTS assay. The class given is functional, organism-based. In a few lines: as §1
For series [25], the system named is Punta Toro virus. Kind of series: Antiviral activity against Punta toro virus infected in african green monkey Vero cells assessed as inhibition of virus-induced cytopathic effect after 3 days by MTS assay. It counts as functional, organism-based. In a few lines:
as §1

The structures appear in SMILES notation. ≈ marks a conversion by molar mass, not a printed value. Calls of active or inactive are those of the source. The rule behind the calls is not given here.

As to `COc1cc(OC)cc(C(=O)N/N=C/c2ccccc2)c1`, the EC50 in series [1] was > 20 µg/mL; in [2], > 20 µg/mL; in series [5] it was 6.5 µg/mL. Further, the MCC at 72 h in series [3] amounted to 100 µg/mL. This compound also had a cytotoxic concentration (CC50) in [4] of 61.2 µg/mL (≈ 215 µM). Further, the MBC in [6] is given as 0.088 uM/ml; in [7], 0.044 uM/ml; in [8], 0.177 uM/ml. Also, the MFC in series [9] turned out to be 0.011 uM/ml; in series [10], 0.022 uM/ml. For the same compound, in [10], the “-logMIC” value came to 1.66. The inhibition entry in series [11], in series [12], in series [13], in series [14], in series [15] and in series [16] was “inactive” throughout. For the same compound, the inhibition result in series [17], in series [18], in series [19], in series [20], in [21] and in [22] was “inactive” throughout. Further, the inhibition result in series [23], in series [24] and in series [25] was “inactive” each time.

Regarding `NC(=O)c1ncn([C@@H]2O[C@H](CO)[C@@H](O)[C@H]2O)n1` [RIBAVIRIN], the values for the EC50 in series [1], in series [2] and in series [5] were 6.6 µM, 73.1 µM and 17.2 µM, respectively. For the same compound, the CC50 at 72 h in series [3] was > 250 µg/mL. Further, the MCC at 72 h in series [3] was > 250 µM.

On to `O=C(N/N=C/c1ccccc1)c1cc([N+](=O)[O-])cc([N+](=O)[O-])c1`, for which the MBC in [6] is reported as >0.159 uM/ml; in series [7], 0.159 uM/ml; in [8], >0.159 uM/ml. The MFC in series [9] is reported as 0.159 uM/ml; in series [10] it was 0.079 uM/ml. The “-logMIC” value in [10] is given as 1.7. The inhibition result in [11], in series [12], in series [13], in [14], in series [15] and in series [16] was “inactive” each time. Moreover, the inhibition entry in series [17], in series [18], in [19], in series [20], in series [21] and in series [22] was “inactive” each time. The inhibition entry in series [23], in [24] and in series [25] was “inactive” each time.

Consider `Nc1ncnc2c1ncn2C[C@H](O)CO` [(S)-DHPA], for which the EC50 in series [1], in series [2] and in [5] was > 250 µM throughout. The CC50 at 72 h in series [3] was > 250 µg/mL. Also, the MCC at 72 h in series [3] was > 250 µM.

For the compound `O=C(/C=C/c1ccccc1)N/N=C/c1ccccc1`, the MBC in [6] is on record as >0.2 uM/ml; in series [7] it was >0.2 uM/ml; in series [8], 0.05 uM/ml. Besides, the MFC in series [9] and in series [10] was >0.2 uM/ml each time. The “-logMIC” value in series [10] worked out at 1.6. Moreover, the inhibition entry in series [11], in [12], in series [13], in series [14], in [15] and in series [16] was “inactive” each time. Besides, the inhibition entry in [17], in series [18], in series [19], in series [20], in series [21] and in series [22] was “inactive” throughout. For the same compound, the inhibition result in [23], in series [24] and in series [25] was “inactive” each time.

With `Cc1cccc(C(=O)N/N=C/c2ccccc2)c1`, the MBC in [6] is on record as >0.21 uM/ml; in series [7], 0.052 uM/ml; in [8], >0.21 uM/ml. The MFC in [9] and in [10] was >0.21 uM/ml each time. In addition, the “-logMIC” value in series [10] is 1.58. For the same compound, the inhibition entry in series [11], in series [12], in series [13], in series [14], in series [15] and in series [16] was “inactive” throughout. In addition, the inhibition entry in series [17], in [18], in series [19], in series [20], in [21] and in [22] was “inactive” in each case. The inhibition entry in series [23], in series [24] and in [25] was “inactive” throughout.

In the case of `Cc1cccc(C(=O)N/N=C/c2ccccc2Cl)c1`, the MBC in series [6] is on record as >0.183 uM/ml; in series [7], 0.045 uM/ml; in series [8], 0.045 uM/ml. The MFC in [9] and in series [10] was >0.183 uM/ml each time. Further, the “-logMIC” value in series [10] was found to be 1.51. Besides, the inhibition entry in series [11], in series [12], in series [13], in [14], in series [15] and in series [16] was “inactive” throughout. Also, the inhibition entry in series [17], in series [18], in [19], in series [20], in series [21] and in [22] was “inactive” throughout. The inhibition result in series [23], in series [24] and in series [25] was “inactive” in each case.

Turning to `O=C(/C=C/c1ccccc1)N/N=C/c1ccccc1Cl`, the MBC in series [6] is 0.176 uM/ml; in series [7] it was 0.088 uM/ml; in [8], >0.176 uM/ml. For the same compound, the MFC in [9] and in series [10] was >0.176 uM/ml throughout. The “-logMIC” value in [10] is 1.76. The inhibition entry in series [11], in series [12], in series [13], in series [14], in series [15] and in series [16] was “inactive” throughout. For the same compound, the inhibition result in series [17], in series [18], in [19], in series [20], in series [21] and in series [22] was “inactive” each time. Moreover, the inhibition entry in series [23], in [24] and in [25] was “inactive” each time.
